In article PMC10962727 (PNAS Nexus, 2024):
Values belong to the compound of their own block, whether it stands above or below them.

Columns and labels:
[1] = Pharmacokinetics in mice; format: in vivo; conditions: female, CD1, mouse, plasma, po, 20 mg/kg
Procedure, shortened: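 Female CD1 mice and male beagle dogs received test compound orally in 0.5% methylcellulose:0.5% Tween-80 or intravenously in saline, both at 5 mL/kg. After oral dosing, plasma concentrations were measured at 30 min, 1 h, 3 h, 8 h and 24 h.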

[2] = molecular target: T1, MST1 (Homo sapiens, UniProt Q13043); conditions: high-throughput MST1 inhibition screen ref 16, 17; cited from earlier work
T1 sequence (Q13043 1-487): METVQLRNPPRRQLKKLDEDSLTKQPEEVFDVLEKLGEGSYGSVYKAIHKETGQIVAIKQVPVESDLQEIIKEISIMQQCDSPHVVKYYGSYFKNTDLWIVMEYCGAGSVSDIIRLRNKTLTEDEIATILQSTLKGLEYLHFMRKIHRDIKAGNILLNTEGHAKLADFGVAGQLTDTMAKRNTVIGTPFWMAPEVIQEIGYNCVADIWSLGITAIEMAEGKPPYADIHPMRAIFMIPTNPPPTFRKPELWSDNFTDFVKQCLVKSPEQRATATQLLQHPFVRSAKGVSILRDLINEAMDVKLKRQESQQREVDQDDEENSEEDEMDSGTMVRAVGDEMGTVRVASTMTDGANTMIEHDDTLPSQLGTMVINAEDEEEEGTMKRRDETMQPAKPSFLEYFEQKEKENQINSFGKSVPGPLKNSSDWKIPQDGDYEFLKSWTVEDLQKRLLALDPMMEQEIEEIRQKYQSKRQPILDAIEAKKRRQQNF

[3] = molecular target: T1, MST1; test: MST1 inhibition; format: biochemical; conditions: vs neratinib
[4] = molecular target: EGFR (Homo sapiens, UniProt P00533); test: EGFR inhibition; format: biochemical
[5] = tested on: MST1/2; conditions: cited from earlier work

EGFR, sequence (P00533 25-1210): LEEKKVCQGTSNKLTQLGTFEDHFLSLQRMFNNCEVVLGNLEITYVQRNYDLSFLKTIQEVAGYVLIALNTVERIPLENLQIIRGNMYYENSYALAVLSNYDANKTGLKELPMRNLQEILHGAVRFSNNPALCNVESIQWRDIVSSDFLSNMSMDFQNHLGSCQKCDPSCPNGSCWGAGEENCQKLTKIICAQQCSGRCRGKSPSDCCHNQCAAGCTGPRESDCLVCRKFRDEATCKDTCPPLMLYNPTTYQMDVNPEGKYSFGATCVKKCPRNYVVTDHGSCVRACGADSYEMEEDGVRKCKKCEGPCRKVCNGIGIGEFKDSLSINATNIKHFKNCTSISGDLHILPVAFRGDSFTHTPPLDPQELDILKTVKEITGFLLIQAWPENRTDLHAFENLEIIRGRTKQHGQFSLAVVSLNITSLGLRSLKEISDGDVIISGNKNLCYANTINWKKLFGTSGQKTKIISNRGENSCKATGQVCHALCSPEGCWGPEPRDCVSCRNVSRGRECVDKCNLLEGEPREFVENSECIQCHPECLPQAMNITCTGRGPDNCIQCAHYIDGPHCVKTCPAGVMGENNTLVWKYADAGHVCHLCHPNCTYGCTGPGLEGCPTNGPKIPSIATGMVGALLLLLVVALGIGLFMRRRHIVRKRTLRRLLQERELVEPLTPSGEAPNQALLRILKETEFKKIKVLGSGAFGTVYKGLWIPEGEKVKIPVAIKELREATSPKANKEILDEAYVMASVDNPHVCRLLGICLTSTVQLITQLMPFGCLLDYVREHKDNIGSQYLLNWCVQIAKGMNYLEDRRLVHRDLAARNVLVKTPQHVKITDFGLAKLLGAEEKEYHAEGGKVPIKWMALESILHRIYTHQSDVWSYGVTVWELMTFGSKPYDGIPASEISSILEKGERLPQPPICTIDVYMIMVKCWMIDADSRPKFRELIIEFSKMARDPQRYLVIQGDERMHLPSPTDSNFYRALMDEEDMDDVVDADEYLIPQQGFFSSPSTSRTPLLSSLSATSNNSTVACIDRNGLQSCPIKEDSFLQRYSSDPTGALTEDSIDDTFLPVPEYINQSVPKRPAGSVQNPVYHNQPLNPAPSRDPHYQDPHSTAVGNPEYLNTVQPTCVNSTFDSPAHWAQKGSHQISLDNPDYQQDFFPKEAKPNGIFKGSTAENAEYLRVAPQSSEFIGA

AUC(0-t) [1]: 3120 ng·h/mL
Cmax [1]: 342 ± 152 ng/mL
MRT [1]: 5.4 ± 1.3 h
Tmax [1]: 4 ± 3 h
Compound: CCOc1cc2ncc(C#N)c(Nc3ccc(OCc4ccccn4)c(Cl)c3)c2cc1NC(=O)/C=C/CN(C)C [Neratinib]
MST1 inhibitory activity (in words) [2]: high MST1 inhibitory activity

Compound: CCOc1cc2ncc(C#N)c(Nc3ccc(OCc4ccccn4)c(Cl)c3)c2cc1NC(=O)CCCN(C)C [mBNB885]
MST1 activity (in words) [3]: preserved MST1 activity
fold reduction in potency toward EGFR / EGFR inhibition ([4]; compared with preceding/parent compound): 5 fold
IC50 ([4]; read-out: EGFR IC50): 1.42 nM

Compound: XMU-MP-1
MST1/2 inhibition (in words) [5]: selective MST1/2 inhibition
